{"data": "Measurements gathered from unrelated publications", "note": "Each line is one published result; the experiments were not run side by side."}
{"SMILES": "O=c1ccc2ccc(O)cc2o1", "assay": "metabolic stability", "test system": "dog, liver microsomes", "quantity": "scaled CLint", "value": "1720 mL/min/kg"}
{"SMILES": "CCN1CCN(C(=O)c2ccc(-n3nc(-c4cccnc4)c4c3-c3sc(NC(C)=O)nc3CC4)cc2)CC1", "quantity": "logP", "value": 3.16}
{"SMILES": "CCOc1ccc2ccc(=O)oc2c1", "assay": "metabolic stability", "test system": "male beagle dog, hepatocytes", "conditions": "1 µM", "quantity": "hepatocyte CLint", "value": "> 46.2 µL/min/10⁶ cells"}
{"SMILES": "CCN1CCN(Cc2ccc(NC(=O)c3ccc(C)c(NC(=O)c4cncc(-c5cccs5)c4)c3)cc2C(F)(F)F)CC1", "test system": "mouse, plasma", "conditions": "intraperitoneal, 20 mg/kg, single dose", "quantity": "half-life", "value": "2.52 h"}
{"SMILES": "CN(C)CC#Cc1ccc2[nH]c3c(c2c1)-c1nc(N)ncc1CCC3", "test system": "male CD-1 mouse, plasma", "conditions": "intraperitoneal, 30 mg/kg, 1 h, single dose", "quantity": "concentration", "value": "697 ng/mL"}
{"SMILES": "O=C1NC(=O)/C(=C/c2ccc3ncnc(N4CCCCC4)c3n2)S1", "quantity": "logP", "value": 2.33}
{"SMILES": "CN(C(=O)c1ccn2ncc(-c3ccc(C(N)=O)cc3)c2c1)c1ccc(C#N)cn1", "test system": "female C57BL/6 mouse, plasma", "conditions": "oral, 10 mg/kg, 4 h", "quantity": "concentration", "value": "519 nM"}
{"SMILES": "O=C1NC(=O)/C(=C/c2ccc3ncnc(N4CCC(F)(F)CC4)c3n2)S1", "quantity": "logP", "value": 2.51}
{"SMILES": "CCOC(=O)c1cc(Cl)cc(NC(=O)c2sc(Cl)cc2S(=O)(=O)N(C)c2ccc(OCC)c(OC)c2)c1", "test system": "male C57BL/6 mouse, brain", "conditions": "intraperitoneal, 10 mg/kg, 1 h", "quantity": "concentration", "value": "6.45 ng/g"}
{"SMILES": "CNC(=O)c1ccc(-c2cnn3ccc(C(=O)N(C[C@H]4CCC(=O)O4)c4ccc(OC(F)(F)F)cc4)cc23)cc1", "test system": "female C57BL/6 mouse, plasma", "conditions": "oral, 10 mg/kg, 1 h", "quantity": "concentration", "value": "31.4 nM"}
{"SMILES": "Cc1cc2sc(N)nc2c2cccnc12", "test system": "female BALB/c mouse, plasma", "conditions": "intraperitoneal, 30 mg/kg, 24 h, single dose", "quantity": "concentration", "value": "32.7 ng/mL"}
{"SMILES": "CCOC(=O)CN(C(=O)c1ccn2ncc(-c3ccc(C(=O)NC)cc3)c2c1)c1ccc(Cl)cc1", "test system": "female C57BL/6 mouse, plasma", "conditions": "oral, 10 mg/kg, 4 h", "quantity": "concentration", "value": "150 nM"}
{"SMILES": "COc1cc(N2CCC(N3CCN(C)CC3)CC2)ccc1Nc1ncc(Cl)c(Nc2ccccc2P(C)(C)=O)n1", "quantity": "logP", "value": 2.69}
